Reference: article PMC4516694 (Bioorganic & medicinal chemistry, 2015)
One block for each molecule: values may come before it.

How the values were obtained:
[1] = system: CRF1 receptor; experiment: Non-human primate microPET imaging; type: in vivo, male cynomolgus monkey; conditions: anesthetized cynomolgus monkey
How it was run: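 Male cynomolgus monkey on a Siemens MicroPET Focus 220. A Co-57 point-source transmission scan was used for attenuation correction. F-18 radiotracer given by saphenous vein injection, then dynamic imaging for 120 min.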

[2] = biological target: T1, transfected human CRF1 receptors in HEK293T cells (Homo sapiens, UniProt P34998); experiment: In vitro competition binding assay at 23 °C vs. [125I]-Tyr0-sauvagine; conditions: for Ki: Ki (nM) ± SEM, vs. [125I]-Tyr0-sauvagine, HEK293T cell membranes
T1 sequence (P34998 24-415): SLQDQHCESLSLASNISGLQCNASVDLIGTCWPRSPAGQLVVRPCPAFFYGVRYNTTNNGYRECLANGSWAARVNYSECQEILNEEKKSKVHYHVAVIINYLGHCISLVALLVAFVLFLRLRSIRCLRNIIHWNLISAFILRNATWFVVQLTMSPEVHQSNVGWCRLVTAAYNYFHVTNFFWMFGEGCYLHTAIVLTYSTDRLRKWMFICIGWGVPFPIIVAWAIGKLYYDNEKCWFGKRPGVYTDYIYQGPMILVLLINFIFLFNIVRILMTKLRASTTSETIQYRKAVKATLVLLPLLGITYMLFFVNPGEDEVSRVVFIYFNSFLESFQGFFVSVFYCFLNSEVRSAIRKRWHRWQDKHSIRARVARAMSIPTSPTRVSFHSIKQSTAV
How it was run: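 Human CRF1 plasmid transiently lipofected into HEK293T (DMEM, 10% FBS, grown to 75% confluency); cells harvested 48 h post-transfection; membranes homogenized in pH 7.2 HEPES/MgCl2/EGTA/BSA/aprotinin buffer. ~80 pM [125I]sauvagine plus test compound (10−13–10−5 M final), 2 h, 23 °C; filtered over polyethyleneamine-soaked filters and cold-washed. Triplicates; Ki by one-site competition fit (Kd 0.5 nM); ratios from Ki values.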

[3] = biological target: CRF1 receptor; conditions: read-out: Ki, previously reported value; cited from earlier work
[4] = Rat microPET imaging; type: in vivo, male Sprague-Dawley rat; conditions: anesthetized rat
How it was run: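 One male Sprague-Dawley rat on an Inveon microPET/CT: isoflurane induction at 3–4%, maintained at 1–1.5% by nose cone. Prone, warmed with circulating air; Co-57 transmission scan for attenuation correction. F-18 radiotracer given by tail vein injection, then dynamic imaging for 60 min.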

brain uptake and washout compared with the other radiotracers ([1]; microPET TACs): very similar to that of [^18F]28
SMILES: [2H]C([2H])([18F])C([2H])([2H])C([2H])([2H])C([2H])([2H])N(C)c1cc(C)nc2c(-c3ccc(Cl)cc3Cl)c(C)nn12 [[^18F]28-d8, 3-(2,4-dichlorophenyl)-N-(4-[^18F]fluorobutyl-1,1,2,2,3,3,4,4-d8)-N,2,5-trimethylpyrazolo[1,5-a]pyrimidin-7-amine]
radioactivity uptake in the skull and sphenoid region / defluorination ([1]; microPET TACs): reduced somewhat relative to [^18F]28 but defluorination was not completely prevented

liver uptake (SUV) ([4]; at 3 min, tail vein injection): 5.4 SUV
brain uptake (SUV) ([4]; at 5 min, tail vein injection): 2 SUV
brain penetrance ([4]; microPET): brain penetrance was achieved
stability to defluorination (bone visualization) ([4]; microPET): stable to defluorination
brain penetrance ([1]; microPET): brain penetrance was achieved
specific binding in brain (high vs low CRF1 receptor density regions) ([1]; microPET TACs): little or no specific binding
SMILES: Cc1cc(N(C)CCCC[18F])n2nc(C)c(-c3ccc(Cl)cc3Cl)c2n1 [[^18F]28, 3-(2,4-dichlorophenyl)-N-(4-[^18F]fluorobutyl)-N,2,5-trimethylpyrazolo[1,5-a]pyrimidin-7-amine]
radioactivity uptake in the skull and sphenoid region / defluorination ([1]; microPET TACs): high radioactivity uptake in the skull, and sphenoid bone and/or sphenoid sinus, suggests defluorination

fold stronger binding affinity relative to [18F]28 [2]: ~ 2 fold
brain uptake and washout compared with the other radiotracers ([1]; microPET TACs): the overall amount of uptake was less
SMILES: CCN(CCCC[18F])c1cc(C)nc2c(-c3ccc(Cl)cc3Cl)c(C)nn12 [[^18F]29, 3-(2,4-dichlorophenyl)-N-ethyl-N-(4-[^18F]fluorobutyl)-2,5-dimethylpyrazolo[1,5-a]pyrimidin-7-amine]
radioactivity uptake in the skull and sphenoid region / defluorination ([1]; microPET TACs): less than that of [^18F]28 and [^18F]28-d8

radioactivity uptake in the skull and sphenoid region / defluorination ([1]; microPET TACs): rapid uptake and then a steady washout
specific binding in brain (high vs low CRF1 receptor density regions) ([1]; microPET TACs): little or no specific binding
time of peak brain uptake ([1]; microPET TACs): 5 to 15 min
SMILES: CCN(CCOCC[18F])c1cc(C)nc2c(-c3ccc(Cl)cc3Cl)c(C)nn12 [[^18F]27, 3-(2,4-dichlorophenyl)-N-ethyl-N-(2-(2-[^18F]fluoroethoxy)ethyl)-2,5-dimethylpyrazolo[1,5-a]pyrimidin-7-amine]

The remaining lines, values behind:

SMILES: CCN(CCOCCF)c1cc(C)nc2c(-c3ccc(Cl)cc3Cl)c(C)nn12 [Compound 27, 3-(2,4-dichlorophenyl)-N-ethyl-N-(2-(2-fluoroethoxy)ethyl)-2,5-dimethylpyrazolo[1,5-a]pyrimidin-7-amine]
Ki ([2]; 23 °C): 1.17 ± 0.07 nM
fold loss of affinity relative to 29 ([2]; ratio of Ki values, Table 1): ~ 2.5 fold

SMILES: CCCCN(CC)c1cc(C)nc2c(-c3ccc(Cl)cc3Cl)c(C)nn12 [Compound 22, N-butyl-3-(2,4-dichlorophenyl)-N-ethyl-2,5-dimethylpyrazolo[1,5-a]pyrimidin-7-amine]
Ki ([2]; 23 °C): 0.46 ± 0.06 nM
Ki [3]: 0.9 ± 0.1 nM

SMILES: Cc1cc(N(C)CCCCF)n2nc(C)c(-c3ccc(Cl)cc3Cl)c2n1 [Compound 28, 3-(2,4-dichlorophenyl)-N-(4-fluorobutyl)-N,2,5-trimethylpyrazolo[1,5-a]pyrimidin-7-amine]
Ki ([2]; 23 °C): 1.07 ± 0.21 nM
fold loss of affinity relative to 29 ([2]; ratio of Ki values, Table 1): ~ 2.3 fold

SMILES: CCN(CCCCF)c1cc(C)nc2c(-c3ccc(Cl)cc3Cl)c(C)nn12 [Compound 29, 3-(2,4-dichlorophenyl)-N-ethyl-N-(4-fluorobutyl)-2,5-dimethylpyrazolo[1,5-a]pyrimidin-7-amine]
Ki ([2]; 23 °C): 0.47 ± 0.1 nM

SMILES: Cc1cc(N(CCF)CCCCF)n2nc(C)c(-c3ccc(Cl)cc3Cl)c2n1 [Compound 30, 3-(2,4-dichlorophenyl)-N-(4-fluorobutyl)-N-(2-fluoroethyl)-2,5-dimethylpyrazolo[1,5-a]pyrimidin-7-amine]
Ki ([2]; 23 °C): 0.59 ± 0.04 nM

SMILES: Cc1cc(N(C)CCOCCF)n2nc(C)c(-c3ccc(Cl)cc3Cl)c2n1 [Compound 26, 3-(2,4-dichlorophenyl)-N-(2-(2-fluoroethoxy)ethyl)-N,2,5-trimethylpyrazolo[1,5-a]pyrimidin-7-amine]
decrease in affinity relative to compounds 27, 28, 29 and 30 ([2]; 23 °C): ≥ 10 fold
Ki ([2]; 23 °C): 12.4 ± 1.06 nM
fold loss of affinity relative to 29 ([2]; ratio of Ki values, Table 1): ~ 26 fold
fold loss of affinity upon changing 28 to 26 ([2]; ratio of Ki values, Table 1): ~12 fold
fold lower binding affinity than 27 or 28 ([2]; ratio of Ki values, Table 1): 10 – 12 fold

SMILES: CCCN(CCC)c1cc(C)nc2c(-c3ccc(Cl)cc3Cl)c(C)nn12 [Compound 21, 3-(2,4-dichlorophenyl)-2,5-dimethyl-N,N-dipropylpyrazolo[1,5-a]pyrimidin-7-amine]
Ki ([2]; 23 °C): 0.47 ± 0.08 nM

SMILES: Cc1cc(N(C)CCOCC[18F])n2nc(C)c(-c3ccc(Cl)cc3Cl)c2n1 [[^18F]26, 3-(2,4-dichlorophenyl)-N-(2-(2-[^18F]fluoroethoxy)ethyl)-N,2,5-trimethylpyrazolo[1,5-a]pyrimidin-7-amine]
brain uptake and washout compared with the other radiotracers ([1]; microPET TACs): entered the brain more rapidly and washed out more rapidly
radioactivity uptake in the skull and sphenoid region / defluorination ([1]; microPET TACs): rapid uptake and then a steady washout
